Consider 18 compounds from ChEMBL document CHEMBL1926556, “Synthesis and biological activities of 2-[(heteroaryl)methyl]imidazolines” (Bioorg Med Chem, 2012).

One assay concerns the target Nischarin (Rattus norvegicus, UniProt Q4G017). Nature of the assay: Displacement of [3H]clonidine from imidazoline I1 receptor in Sprague-Dawley rat kidney membranes after 45 mins by scintillation counting. It counts as cell membranes, Membrane. An outline of the steps:
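Crude P2 membranes from male Sprague–Dawley rat kidney, 0.2–0.5 mg protein. […] Specific binding defined by 10 µM rilmenidine. 11 concentrations from 0.01 to 100 µM, 50 mM Tris-HCl pH 7.4, 45 min at RT. Filtration and scintillation counting; IC50.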
In general terms: Displacement assays read how much labelled ligand stays bound in the presence of the test substance.

Assay [1] addresses T1, Adrenergic receptor alpha-2 (Rattus norvegicus, UniProt P22086+P19328+P22909).
T1 sequence (P22086 whole entry): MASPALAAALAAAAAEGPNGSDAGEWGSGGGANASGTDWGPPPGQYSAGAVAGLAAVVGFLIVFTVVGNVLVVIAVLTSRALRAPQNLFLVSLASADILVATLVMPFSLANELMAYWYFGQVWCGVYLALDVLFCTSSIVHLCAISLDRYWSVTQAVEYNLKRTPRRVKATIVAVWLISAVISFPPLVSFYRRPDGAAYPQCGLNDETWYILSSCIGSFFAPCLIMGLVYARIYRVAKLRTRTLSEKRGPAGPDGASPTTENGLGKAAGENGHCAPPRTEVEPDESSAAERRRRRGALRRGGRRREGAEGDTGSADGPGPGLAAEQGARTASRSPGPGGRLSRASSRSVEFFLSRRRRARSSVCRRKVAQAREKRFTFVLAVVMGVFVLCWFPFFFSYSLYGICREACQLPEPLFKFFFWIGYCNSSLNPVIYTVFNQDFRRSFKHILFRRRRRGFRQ
T1 sequence (P19328 whole entry): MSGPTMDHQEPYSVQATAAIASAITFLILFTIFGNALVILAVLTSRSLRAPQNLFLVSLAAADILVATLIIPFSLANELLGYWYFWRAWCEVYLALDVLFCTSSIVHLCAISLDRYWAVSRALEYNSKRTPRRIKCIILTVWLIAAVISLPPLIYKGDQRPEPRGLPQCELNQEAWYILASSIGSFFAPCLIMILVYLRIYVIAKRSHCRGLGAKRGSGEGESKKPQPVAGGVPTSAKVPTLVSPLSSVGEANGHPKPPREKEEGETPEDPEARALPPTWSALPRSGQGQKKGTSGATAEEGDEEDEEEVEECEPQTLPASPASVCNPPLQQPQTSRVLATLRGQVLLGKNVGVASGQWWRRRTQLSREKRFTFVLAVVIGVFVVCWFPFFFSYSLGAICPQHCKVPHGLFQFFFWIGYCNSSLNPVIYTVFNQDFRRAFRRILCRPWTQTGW
T1 sequence (P22909 whole entry): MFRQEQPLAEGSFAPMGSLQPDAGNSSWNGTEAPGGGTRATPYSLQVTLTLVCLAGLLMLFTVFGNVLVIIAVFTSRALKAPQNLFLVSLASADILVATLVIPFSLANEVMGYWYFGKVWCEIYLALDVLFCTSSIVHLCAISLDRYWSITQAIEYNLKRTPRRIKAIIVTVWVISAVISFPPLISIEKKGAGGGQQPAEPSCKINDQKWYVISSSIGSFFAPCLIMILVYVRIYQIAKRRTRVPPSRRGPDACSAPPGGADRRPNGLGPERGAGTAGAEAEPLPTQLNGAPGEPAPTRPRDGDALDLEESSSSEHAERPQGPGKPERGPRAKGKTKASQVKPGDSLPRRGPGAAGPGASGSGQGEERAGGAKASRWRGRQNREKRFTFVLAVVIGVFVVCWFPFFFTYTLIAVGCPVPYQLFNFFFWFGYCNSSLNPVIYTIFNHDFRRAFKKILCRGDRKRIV
Nature of the assay: Displacement of […] from adrenoceptor alpha2 in Sprague-Dawley rat brain membranes after 45 mins by scintillation counting. It counts as cell membranes, Membrane. In outline:
(§1)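 Crude P2 membranes from male Sprague–Dawley rat brain (250–280 g), 0.2–0.3 mg protein. Radioligand 1 nM: [3H]2BFI for I2, [3H]prazosin for α1, [3H]RX821002 for α2. Non-specific binding defined by 10 µM BU224 (I2), 10 µM phenylephrine (α1) or 10 µM rauwolscine (α2). 11 concentrations from 0.01 nM to 100 µM, triplicate, 45 min at RT. Filtration and scintillation counting; Ki by Cheng–Prusoff.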

In assay [2] the target is T2, Adrenergic receptor alpha-1 (Rattus norvegicus, UniProt P15823+P23944+P43140).
T2 sequence (P15823 whole entry): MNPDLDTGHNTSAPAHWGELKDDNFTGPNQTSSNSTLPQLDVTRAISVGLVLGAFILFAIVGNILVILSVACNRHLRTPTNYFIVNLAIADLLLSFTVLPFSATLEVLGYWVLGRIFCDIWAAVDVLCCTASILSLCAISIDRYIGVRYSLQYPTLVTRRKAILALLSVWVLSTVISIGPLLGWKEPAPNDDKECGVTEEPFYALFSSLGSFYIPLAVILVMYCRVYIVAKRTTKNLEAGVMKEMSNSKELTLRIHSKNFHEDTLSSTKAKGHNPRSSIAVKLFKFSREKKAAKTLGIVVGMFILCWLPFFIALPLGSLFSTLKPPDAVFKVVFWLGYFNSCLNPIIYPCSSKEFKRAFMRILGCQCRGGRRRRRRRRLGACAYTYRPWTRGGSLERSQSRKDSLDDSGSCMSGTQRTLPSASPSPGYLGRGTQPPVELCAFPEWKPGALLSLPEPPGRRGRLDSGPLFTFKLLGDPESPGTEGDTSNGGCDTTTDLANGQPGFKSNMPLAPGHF
T2 sequence (P23944 whole entry): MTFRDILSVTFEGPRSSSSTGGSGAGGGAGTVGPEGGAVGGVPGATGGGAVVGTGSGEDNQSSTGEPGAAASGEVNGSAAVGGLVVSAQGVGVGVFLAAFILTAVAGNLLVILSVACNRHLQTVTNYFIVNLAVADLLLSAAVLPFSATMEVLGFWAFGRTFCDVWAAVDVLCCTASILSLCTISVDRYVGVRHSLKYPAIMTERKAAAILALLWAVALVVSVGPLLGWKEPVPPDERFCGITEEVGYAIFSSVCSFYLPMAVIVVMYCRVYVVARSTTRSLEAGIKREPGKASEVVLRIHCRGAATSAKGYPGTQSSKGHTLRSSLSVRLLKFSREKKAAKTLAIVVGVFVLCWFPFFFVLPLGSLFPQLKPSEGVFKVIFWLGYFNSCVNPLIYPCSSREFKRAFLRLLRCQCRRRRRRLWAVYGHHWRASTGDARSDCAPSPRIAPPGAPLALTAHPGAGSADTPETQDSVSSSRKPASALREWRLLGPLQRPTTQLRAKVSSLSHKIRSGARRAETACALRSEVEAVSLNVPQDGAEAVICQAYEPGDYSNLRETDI
T2 sequence (P43140 whole entry): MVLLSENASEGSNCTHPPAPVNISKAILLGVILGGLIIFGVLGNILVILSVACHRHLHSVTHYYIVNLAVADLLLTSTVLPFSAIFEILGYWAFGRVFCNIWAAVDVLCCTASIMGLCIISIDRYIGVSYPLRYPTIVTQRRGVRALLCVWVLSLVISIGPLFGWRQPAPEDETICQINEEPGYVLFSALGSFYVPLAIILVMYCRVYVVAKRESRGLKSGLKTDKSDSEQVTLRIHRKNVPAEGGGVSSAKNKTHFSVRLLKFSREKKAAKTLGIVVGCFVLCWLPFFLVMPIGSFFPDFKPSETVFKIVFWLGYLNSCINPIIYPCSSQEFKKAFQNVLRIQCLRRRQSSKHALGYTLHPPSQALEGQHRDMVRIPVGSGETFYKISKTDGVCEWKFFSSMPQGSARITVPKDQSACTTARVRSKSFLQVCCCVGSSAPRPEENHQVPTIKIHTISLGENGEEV
Description: Displacement of [3H]prazosin from adrenoceptor alpha1 in Sprague-Dawley rat brain after 45 mins by scintillation counting. An outline of the steps:
as §1

The next assay is filed under the species Rattus norvegicus. Description: Displacement of [3H]BFI from imidazoline I2 in Sprague-Dawley rat brain membranes at 1 X 10^6 after 45 mins by scintillation counting. It counts as cell membranes. As to conditions: Membrane.
Assay [3] can be described thus: Displacement of [3H]BFI from imidazoline I2 receptor in Sprague-Dawley rat brain membranes after 45 mins by scintillation counting. It counts as cell membranes, Membrane. An outline of the steps:
as §1

Assay [4] has as its target T3, Alpha-2A adrenergic receptor (Homo sapiens) (UniProt P08913).
T3 sequence (whole entry): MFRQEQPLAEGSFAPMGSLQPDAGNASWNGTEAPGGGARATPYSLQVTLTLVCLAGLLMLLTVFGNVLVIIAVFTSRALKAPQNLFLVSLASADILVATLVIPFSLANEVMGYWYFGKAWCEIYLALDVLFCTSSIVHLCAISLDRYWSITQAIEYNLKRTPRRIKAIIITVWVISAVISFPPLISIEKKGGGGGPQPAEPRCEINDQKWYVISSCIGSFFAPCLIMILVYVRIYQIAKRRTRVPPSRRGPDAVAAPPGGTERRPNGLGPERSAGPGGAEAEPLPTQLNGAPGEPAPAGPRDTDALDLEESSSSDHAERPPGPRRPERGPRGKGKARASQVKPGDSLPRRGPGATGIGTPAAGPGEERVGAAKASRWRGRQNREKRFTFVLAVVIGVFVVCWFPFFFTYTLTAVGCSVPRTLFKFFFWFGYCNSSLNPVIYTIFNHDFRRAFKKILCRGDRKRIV
Description: Agonist activity at human adrenoceptor alpha2A expressed in CHOK1 cells assessed as stimulation of agonist-induced [35S]GTPgammaS binding by scintillation counting assay relative to noradrenaline. It counts as functional, cell-based. To be noted: CHO-K1. In outline: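 Membranes from CHO-K1 cells stably expressing human α2A-adrenoceptor; 5 µg protein incubated with serial dilutions of agonist and 0.1 nM [35S]GTPγS in Tris buffer pH 7.4 with 1 µM GDP, MgCl2, NaCl, 30 min at RT. Filtered and counted by scintillation. EC50 and intrinsic activity relative to noradrenaline; means from 3 independent experiments.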

Activity calls are given as the source filed them. No cut-off for these calls is given here.

Nischarin, sequence (Q4G017 whole entry): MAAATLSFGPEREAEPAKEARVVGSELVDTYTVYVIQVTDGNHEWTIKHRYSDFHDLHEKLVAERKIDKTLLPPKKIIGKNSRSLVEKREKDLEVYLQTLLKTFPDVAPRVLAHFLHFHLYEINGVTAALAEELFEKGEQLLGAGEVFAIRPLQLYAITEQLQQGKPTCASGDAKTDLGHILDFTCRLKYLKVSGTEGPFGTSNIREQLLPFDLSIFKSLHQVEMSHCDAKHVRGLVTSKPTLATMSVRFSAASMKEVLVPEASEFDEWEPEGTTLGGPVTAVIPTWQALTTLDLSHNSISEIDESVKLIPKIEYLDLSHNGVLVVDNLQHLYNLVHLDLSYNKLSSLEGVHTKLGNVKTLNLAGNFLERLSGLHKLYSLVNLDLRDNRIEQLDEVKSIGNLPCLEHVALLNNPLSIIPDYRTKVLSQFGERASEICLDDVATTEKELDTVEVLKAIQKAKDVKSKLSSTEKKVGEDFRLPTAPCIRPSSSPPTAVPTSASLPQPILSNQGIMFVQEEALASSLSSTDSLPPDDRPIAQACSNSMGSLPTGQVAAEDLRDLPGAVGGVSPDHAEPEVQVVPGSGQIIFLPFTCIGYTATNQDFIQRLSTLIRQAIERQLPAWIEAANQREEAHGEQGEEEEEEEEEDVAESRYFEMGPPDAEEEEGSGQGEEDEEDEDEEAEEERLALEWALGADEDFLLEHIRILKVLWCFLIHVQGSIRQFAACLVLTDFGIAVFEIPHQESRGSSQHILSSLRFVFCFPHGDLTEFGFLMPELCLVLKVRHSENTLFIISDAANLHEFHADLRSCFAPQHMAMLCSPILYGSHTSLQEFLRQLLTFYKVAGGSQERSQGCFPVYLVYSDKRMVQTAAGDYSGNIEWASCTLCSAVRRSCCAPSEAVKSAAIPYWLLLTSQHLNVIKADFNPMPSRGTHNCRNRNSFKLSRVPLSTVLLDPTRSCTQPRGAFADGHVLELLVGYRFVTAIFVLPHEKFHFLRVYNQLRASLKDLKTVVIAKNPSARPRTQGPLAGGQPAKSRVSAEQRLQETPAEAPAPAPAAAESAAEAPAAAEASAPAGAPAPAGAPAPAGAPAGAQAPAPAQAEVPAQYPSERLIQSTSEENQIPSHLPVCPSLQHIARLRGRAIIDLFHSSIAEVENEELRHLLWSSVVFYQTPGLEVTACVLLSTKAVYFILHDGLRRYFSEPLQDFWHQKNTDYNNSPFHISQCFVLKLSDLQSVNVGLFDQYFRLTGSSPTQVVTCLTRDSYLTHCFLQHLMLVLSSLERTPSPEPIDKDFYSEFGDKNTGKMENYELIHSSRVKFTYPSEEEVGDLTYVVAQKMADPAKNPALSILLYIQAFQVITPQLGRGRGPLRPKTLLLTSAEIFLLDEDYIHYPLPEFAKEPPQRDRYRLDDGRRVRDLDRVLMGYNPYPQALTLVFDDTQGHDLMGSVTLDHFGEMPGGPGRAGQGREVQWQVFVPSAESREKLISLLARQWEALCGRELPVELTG

In general, IC50 refers to the concentration that gives 50% inhibition. Low values mean greater potency, high ones weaker potency. Broadly, the Ki is the dissociation constant of the complex between target and ligand, obtained from inhibition or displacement. The low end stands for a stronger hold on the target, the high end for a looser hold on the target. With `Cl.Cl.c1ccc(Cc2nc3ccccc3n2CC2=NCCN2)cc1`, at Nischarin, the IC50 came to 21 µM. The Ki in assay [1] was found to be 11.2 µM; in assay [2] it was 30.9 µM. In addition, the result in the assay listed under Rattus norvegicus was inactive.
As for `Cc1cc2ncn(CC3=NCCN3)c2cc1C.Cl.Cl`, the IC50 at Nischarin was determined as 74 µM. Besides, the figures for the inhibitory constant (Ki) in assay [3], in assay [1] and in assay [2] were 28 µM, 2.26 µM and 1.5 µM, respectively.
`Cc1nc2ccccc2n1CC1=NCCN1.Cl.Cl`: the IC50 at Nischarin came to 9.39 µM. Besides, the Ki turned out to be 1.02 µM in assay [1] and 1.29 µM in assay [2]. In addition, the result in the assay filed under Rattus norvegicus was inactive.
On Nischarin, `CCc1nc2cc(C)c(C)cc2n1CC1=NCCN1.Cl.Cl` came in with an IC50 of 93.3 µM. Also, the Ki turned out to be 0.081 µM in assay [3], 7.41 µM in assay [1] and 12.9 µM in assay [2].
As a reminder, the Emax is the greatest response seen or fitted, relative to the assay's reference. With `NC[C@H](O)c1ccc(O)c(O)c1`, in assay [4], the Emax turned out to be 100%.
`Cc1cccc2c1ncn2CC1=NCCN1.Cl.Cl` had an IC50 at Nischarin of 77.7 µM. Besides, the Ki is 24.4 µM in assay [3], 0.273 µM in assay [1] and 1.5 µM in assay [2].
For `Cl.c1ccc2c(c1)nnn2CC1=NCCN1`, the IC50 on Nischarin amounted to 56.8 µM. Further, the Ki amounted to 0.81 µM in assay [3], 5.11 µM in assay [1] and 1.34 µM in assay [2].
For the compound `COc1cccc2c1cnn2CC1=NCCN1.Cl.Cl`, the IC50 on Nischarin is 32.9 µM. Further, the Ki in assay [3] was 0.382 µM; in assay [1], 0.305 µM; in assay [2], 1.67 µM.
The corresponding values for `Cc1cccc2nn(CC3=NCCN3)nc12.Cl.Cl` are 48.8 µM, 0.078 µM, 0.499 µM and 1.54 µM.
The compound `Cl.Clc1cccc2c1cnn2CC1=NCCN1` registered an IC50 at Nischarin of 5.15 µM. Besides, the values for the Ki in assay [3], in assay [1] and in assay [2] were 2.85 µM, 0.13 µM and 0.187 µM, respectively.
Compound `Cl.Fc1cccc2cnn(CC3=NCCN3)c12` displayed an IC50 at Nischarin of 16.4 µM. For the same compound, the Ki in assay [3] is 0.156 µM; in assay [1], 0.0126 µM; in assay [2], 0.107 µM.
As for `CCc1nc2ccccc2n1CC1=NCCN1.Cl.Cl`, the IC50 at Nischarin is 44.2 µM. For the same compound, the Ki was determined as 34.1 µM in assay [3], 5 µM in assay [1] and 5.5 µM in assay [2].
Regarding `Cc1ccc2c(cnn2CC2=NCCN2)c1.Cl.Cl`, the IC50 at Nischarin came out at 45.4 µM. Moreover, the Ki stood at 0.022 µM in assay [3], 0.268 µM in assay [1] and 0.363 µM in assay [2].
Compound `Cc1cccc2c1cnn2CC1=NCCN1.Cl` yielded an IC50 on Nischarin of 12.9 µM. Also, the Ki turned out to be 0.116 µM in assay [3], 0.197 µM in assay [1] and 0.409 µM in assay [2].
`Cl.Cl.c1ccc2c(c1)ncn2CC1=NCCN1` came in with an IC50 at Nischarin of 43.9 µM. In addition, the Ki amounted to 6.1 µM in assay [3], 3.25 µM in assay [1] and 0.929 µM in assay [2].
`Cc1cc2nnn(CC3=NCCN3)c2cc1C.Cl.Cl`: at Nischarin, the IC50 was found to be 16.8 µM. The values for the Ki in assay [3], in assay [1] and in assay [2] were 26.3 µM, 1.56 µM and 8.04 µM, respectively.
The corresponding values for `Cc1nn(CC2=NCCN2)c2ccccc12.Cl.Cl` are 21.3 µM, 0.359 µM, 0.435 µM and 0.095 µM.
As to `Cc1cc2nn(CC3=NCCN3)nc2cc1C.Cl.Cl`, the IC50 on Nischarin was 0.646 µM. For the same compound, the inhibitory constant (Ki) in assay [3] stood at 0.233 µM; in assay [1], 1.32 µM; in assay [2], 6.07 µM.
